The record followed here is ChEMBL document CHEMBL1123059, “2-(beta-Arylethylamino)- and 4-(beta-arylethylamino)quinazolines as phosphodiesterase inhibitors” (J Med Chem, 1985).

Test [1] is filed under the species Cavia porcellus. Put plainly: Relaxation in guinea pig tracheal preparation relative to papaverine, range 52.5-75.9. It counts as functional. The note with it: Trachea, read-out: ED50 (the source's name).
In test [2] the test system is cAMP phosphodiesterase (Bos taurus). In words: Ratio of Ki/Km for inhibition of bovine heart cAMP-phosphodiesterase.
For test [3], the target named is cAMP phosphodiesterase (Bos taurus). Put plainly: Inhibition of bovine heart cAMP-phosphodiesterase.
Test [4] is filed under the species Cavia porcellus. In words: Relaxation in guinea pig tracheal preparation relative to papaverine, range 63.1-79.4. It counts as functional. The note with it: Trachea, read-out: ED50 (the source's name).
In test [5] the target is cAMP phosphodiesterase (Bos taurus). In words: Inhibition of bovine heart cAMP-phosphodiesterase. This is another data set of the same source.
Test [6] is filed under the species Cavia porcellus. In words: Relaxation in guinea pig tracheal preparation relative to papaverine. It counts as functional. The note with it: Trachea, read-out: ED50 (the source's name).
For test [7], the species on record is Cavia porcellus. Put plainly: Percentage relaxation of guinea pig tracheal preparation relative to papaverine at 42 uM. In kind it is functional, Trachea. The method, boiled down:
(§1)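 Spiral trachea strips from female Hartley guinea pigs (300-500 g) were held in Krebs-Henseleit at 37 °C under 95% O2/5% CO2. Cumulative doses of the hydrochloride salt were given, then papaverine 10 μg/mL as the supramaximal reference. Relaxation at the stated concentration is given as % of papaverine maximum, with vehicle-corrected controls.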

The species named for test [8] is Cavia porcellus. Put plainly: Relaxation in guinea pig tracheal preparation relative to papaverine, range 33.1-91.2. In kind it is functional. The following applies: Trachea, read-out: ED50 (the source's name).
For test [9], the species on record is Cavia porcellus. In words: Relaxation in guinea pig tracheal preparation relative to papaverine, range 162-589. In kind it is functional. The note with it: Trachea, read-out: ED50 (the source's name).
For test [10], the species on record is Cavia porcellus. Put plainly: Percentage relaxation of guinea pig tracheal preparation relative to papaverine at 98 uM. In kind it is functional, Trachea. The method, boiled down: as §1
For test [11], the species on record is Cavia porcellus. Put plainly: Percentage relaxation of guinea pig tracheal preparation relative to papaverine at 70 uM. In kind it is functional, Trachea. In a few lines:
as §1

The species entered for test [12] is Cavia porcellus. Put plainly: Percentage relaxation of guinea pig tracheal preparation relative to papaverine at 84 uM. It counts as functional, Trachea. The method, boiled down:
as §1

Test [13] is filed under the species Cavia porcellus. In words: Percentage relaxation of guinea pig tracheal preparation relative to papaverine at 20 uM. It counts as functional, Trachea. The method, boiled down:
as §1

In general, IC50 refers to the concentration that inhibits the measured activity by half. High values mean weaker potency in that assay, low ones greater potency in that assay. Consider `CCN(CC)c1nc(NCC(O)c2ccc(O)c(CO)c2)c2cc(OC)c(OC)cc2n1.Cl` (stereo not drawn), for which the EC50 in the test listed under Cavia porcellus [1] is 63.1 µM. The Ratio in test [2] stood at 0.81. In test [3], this compound gave an IC50 of 428 µM.
On to `Cn1c(=O)c2nc[nH]c2n(C)c1=O` [THEOPHYLLINE], for which the EC50 in the test listed under Cavia porcellus [4] came out at 70.8 µM.
`CCN(CC)c1nc(NCC(O)c2cc(O)cc(O)c2)nc2cc(OC)c(OC)cc12.Cl` (stereo not drawn): the Ratio in test [2] came to 0.43. The compound further came in with an IC50 in [5] of 432 µM. The EC50 in the test filed under Cavia porcellus [6] came out at 26.9 µM.
`CCN(CC)c1nc(NCC(O)c2ccc(O)c(CO)c2)nc2cc(OC)c(OC)cc12.Cl` (stereo not drawn) showed a Max relaxation in the test listed under Cavia porcellus [7] of 36%. Also, the Ratio in test [2] came to 0.69. Moreover, in test [5], the IC50 amounted to 339 µM.
For `CCN(CC)c1nc(NCC(O)c2ccccc2)nc2cc(OC)c(OC)cc12` (stereo not drawn), the Ratio in [2] was determined as 1.88. The compound also showed an IC50 in test [5] of 328 µM. The EC50 in the test listed under Cavia porcellus [8] was 49 µM.
For `CCN(CC)c1nc(NCCc2ccccc2)nc2cc(OC)c(OC)cc12`, the Ratio in test [2] was determined as 0.054. In test [3], this compound returned an IC50 of 87 µM. Also, in the test listed under Cavia porcellus [9], the EC50 worked out at 234 µM.
For the compound `CCN(CC)c1nc(NCC(O)c2ccccc2)c2cc(OC)c(OC)cc2n1` (stereo not drawn), the Max relaxation in the test listed under Cavia porcellus [10] is 46%. The Ratio in test [2] came to 0.64. The same compound returned a half-inhibitory concentration (IC50) in [3] of 350 µM.
Regarding `CCN(CC)c1nc(NCCc2ccccc2)c2cc(OC)c(OC)cc2n1`, in test [2], the Ratio was 0.107. This compound also showed an IC50 in [5] of 16 µM. The compound also showed a Max relaxation in the test filed under Cavia porcellus [11] of 29%.
For the compound `CCN(CC)c1nc(NCC(O)c2cccc(O)c2)nc2cc(OC)c(OC)cc12` (stereo not drawn), the Ratio in test [2] was found to be 1.15. Besides, the Max relaxation in the test filed under Cavia porcellus [12] was determined as 11.5%. Further, in test [5], the IC50 was found to be 295 µM.
`CCN(CC)c1nc(NCC(O)c2cccc(O)c2)c2cc(OC)c(OC)cc2n1.Cl` (stereo not drawn): the Ratio in [2] stood at 0.73. The compound also returned an IC50 in test [3] of 610 µM. For the same compound, the Max relaxation in the test filed under Cavia porcellus [13] is 28%.
